The test system of data set [1] is MCF7. The experiment in a line: Drug uptake in human MCF7 cells at 0.5 to 1.0 MBq/mL after 1 hr in normoxic condition by gamma counting. The conditions noted are these: mcf7, 1 h. The class given is ADME, cell-based. Summed up:
(§1)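 MCF-7 cells in RPMI 1640 with 10% FBS were seeded at 100,000 cells/well and grown 24 h, then held 4 h normoxic (5% CO2) or hypoxic (5% CO2/95% N2 chamber, 37 °C). ¹⁸F-labeled tracer (0.5–1.0 MBq/mL in PBS) was added for 1 h at 37 °C. Cells were washed twice with PBS, lysed in 1 M NaOH, and gamma counted. Uptake is expressed as % of added activity; 6 replicates.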

Data set [2] has as its system MCF7. The experiment in a line: Drug uptake in human MCF7 cells at 0.5 to 1.0 MBq/mL after 1 hr in hypoxic condition by gamma counting. The class given is ADME, cell-based. The conditions noted are these: mcf7, 1 h. The method, boiled down:
as §1

In data set [3] the test system is MCF7. The experiment in a line: Drug uptake in human MCF7 cells at 0.5 to 1.0 MBq/mL after 1 hr measured 60 mins post wash out in normoxic condition by gamma counting. The class given is ADME, cell-based. The conditions noted are these: mcf7, 1 h. The method, boiled down: (§2)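 MCF-7 cells were preconditioned 4 h normoxic or hypoxic (5% CO2/95% N2), then given ¹⁸F tracer (0.5–1.0 MBq/mL) for 1 h at 37 °C. Radioactive medium was replaced with fresh RPMI 1640 (10% FBS) for a further 1 h under the same oxygen condition. Cells were then PBS-washed, lysed in 1 M NaOH and gamma counted. Retained activity is given as % of added.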

Data set [4] relates to MCF7. The experiment in a line: Drug uptake in human MCF7 cells at 0.5 to 1.0 MBq/mL after 1 hr measured 60 mins post wash out in hypoxic condition by gamma counting. The class given is ADME, cell-based. The conditions noted are these: mcf7, 1 h. The method, boiled down: as §2
A short description of data set [5]: 1-Octanol-phosphate buffer partition coefficient, log P of the compound at pH 7.4 after 30 mins by shake-flask method. The class given is physicochemical. Summed up:
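Shake-flask: about 0.01–0.1 mg/mL compound shaken in 1-octanol and 50 mM phosphate buffer (pH 7.4) for 30 min at room temperature. Equal amounts of each phase quantified by HPLC UV absorbance (C18, isocratic ethanol:water). Triplicate, mean ± SD.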

Data set [6] in a line: Drug metabolism of the compound assessed as reduction rate assessed per unit of enzyme in anoxic conditions in presence of bovine milk xanthine oxidase. The class given is physicochemical. The conditions noted are these: cattle. The method, boiled down:
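Xanthine oxidase in PBS (0.118 unit) added to 0.29 mM xanthine (reducing substrate) plus 0.12 mM nitroaromatic (oxidizing substrate) in 50 mM PBS pH 7.5 at 37 °C. Solutions argon-degassed 20 min; sealed cuvette. Rate taken from initial absorbance loss at λmax (>325 nm) or at the 249 nm isosbestic point, converted to nmol/min via extinction coefficients. Triplicate, mean ± SD.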

The subject of data set [7] is MCF7. The experiment in a line: Drug uptake in human MCF7 cells at 30 GBq/umol after 1 hr in hypoxic condition by gamma counting. The class given is ADME, cell-based. The conditions noted are these: mcf7, 1 h. The method, boiled down:
(§3)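 MCF-7 cells were grown in RPMI 1640 with 10% FBS and 1% P/S, seeded at 100,000 cells/well, and cultured 24 h at 37 °C in 5% CO2. They were then kept 4 h in a sealed chamber flushed with 5% CO2/95% N2 (10 L/min, 15 min). ¹⁸F-tracer (0.5–1.0 MBq/mL in PBS) was added for 1 h at 37 °C under hypoxia. Cells were PBS-washed twice, lysed in 1 M NaOH, and gamma-counted; uptake is % of added activity, n=6.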

For data set [8], the system named is MCF7. The experiment in a line: Drug uptake in human MCF7 cells at 30 MBq/umol after 1 hr in hypoxic condition by gamma counting. The class given is ADME, cell-based. The conditions noted are these: mcf7, 1 h. The method, boiled down: as §3
In data set [9] the test system is MCF7. The experiment in a line: Drug uptake in human MCF7 cells at 0.3 MBq/umol after 1 hr in hypoxic condition by gamma counting. The class given is ADME, cell-based. The conditions noted are these: mcf7, 1 h. Summed up: as §3

As to `O=[N+]([O-])c1cnc(NCc2cn(CC[18F])nn2)s1`, the Drug uptake entry in the data set on MCF7 [1], with MCF7 [2], in the data set on MCF7 [3] and in the data set with MCF7 [4] was “Active” in each case.
In the case of `O=[N+]([O-])c1ncccc1NCc1cn(CC[18F])nn1`, the Drug uptake entry with MCF7 [1] and in the data set with MCF7 [2] was “Active” in each case.
As to `O=[N+]([O-])c1ccnn1Cc1cn(CC[18F])nn1`, the Drug uptake entry with MCF7 [2] is recorded as “Not Active”.
Turning to `O=[N+]([O-])c1nccn1Cc1cn(CC[18F])nn1`, the Drug uptake result with MCF7 [1] and with MCF7 [2] was “Active” each time.
Usually logD stands for the decadic logarithm of the distribution of all forms, ionised or not, between an organic phase and buffer at a given pH. Lower therefore signals a more hydrophilic compound. Consider `O=[N+]([O-])c1cnc(NCc2cn(CCF)nn2)s1`, for which the logD at 0.5 h in [5] is 0.79. In data set [6], the Drug metabolism worked out at 277 nmol/min/U.
In data set [5], `O=[N+]([O-])c1ncccc1NCc1cn(CCF)nn1` registered a logD at 0.5 h of 0.04. For the same compound, the Drug metabolism in data set [6] stood at 58 nmol/min/U.
In the same order, the values of `O=[N+]([O-])c1ccnn1Cc1cn(CCF)nn1` are 0.03 and 20 nmol/min/U.
In data set [5], `O=[N+]([O-])c1nccn1Cc1cn(CCF)nn1` returned a logD at 0.5 h of -0.41. For the same compound, the Drug metabolism in data set [6] was determined as 36 nmol/min/U.
As to `O=[N+]([O-])c1nccn1CC(O)CF` (stereo unspecified) [FLUOROMISONIDAZOLE], in data set [6], the Drug metabolism was determined as 37 nmol/min/U.
For the compound `O=[N+]([O-])c1nccn1CC(O)C[18F]` (stereo unspecified) [[18F]FLUOROMISONIDAZOLE], the Drug uptake in the data set with MCF7 [7] stood at 3.9%; in the data set on MCF7 [8] it was 3.2%; with MCF7 [9], 1.1%.

The values above are taken from ChEMBL document CHEMBL2157962, “A fluorous and click approach for screening potential PET probes: Evaluation of potential hypoxia biomarkers” (Bioorg Med Chem, 2012).
